Reference: ChEMBL document CHEMBL4814044, “Design and synthesis, biological evaluation of bis-(1,2,3- and 1,2,4)-triazole derivatives as potential antimicrobial and antifungal agents” (2021)
The source made the active and inactive calls. The calls are words filed in the database; no cut-off is given here.

Key:
Format in all cases: functional
[1] = tested on: Aspergillus niger; assay: Antifungal activity against Aspergillus niger MTCC 404 assessed as zone of inhibition at 25.2 uM incubated for 2 days by cross streak plate method; details: MTCC 404, 48 h, time 2 day, read-out: IZ
How it was run: (§1)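 Fungal strain (A. niger MTCC 404 or S. cerevisiae MTCC 1344) was incubated with the compound for 2 days at 37 °C. Growth inhibition was then assessed by the cross streak plate method.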

[2] = tested on: Staphylococcus aureus; assay: Antibacterial activity against Staphylococcus aureus MTCC 96 assessed as bacterial growth inhibition by microdilution method
How it was run: (§2)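 Broth microdilution against Gram-positive and Gram-negative strains. The endpoint is the minimal inhibitory concentration, in µg/ml.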

[3] = Antioxidant activity assessed as DPPH radical scavenging activity
[4] = tested on: Saccharomyces cerevisiae; assay: Antifungal activity against Saccharomyces cerevisiae MTCC 1344 assessed as zone of inhibition at 16.8 uM incubated for 2 days by cross streak plate method; details: MTCC 1344, 48 h, time 2 day, read-out: IZ; how it was run: as §1
[5] = tested on: Aspergillus niger; assay: Antifungal activity against Aspergillus niger MTCC 404 assessed as zone of inhibition at 16.8 uM incubated for 2 days by cross streak plate method; details: MTCC 404, 48 h, time 2 day, read-out: IZ; how it was run: as §1
[6] = tested on: Saccharomyces cerevisiae; assay: Antifungal activity against Saccharomyces cerevisiae MTCC 1344 assessed as zone of inhibition at 25.2 uM incubated for 2 days by cross streak plate method; details: MTCC 1344, 48 h, time 2 day, read-out: IZ; how it was run: as §1
[7] = tested on: Aspergillus niger; assay: Antifungal activity against Aspergillus niger MTCC 404 assessed as zone of inhibition at 33.7 uM incubated for 2 days by cross streak plate method; details: MTCC 404, 48 h, time 2 day, read-out: IZ; how it was run: as §1
[8] = tested on: Bacillus subtilis; assay: Antibacterial activity against Bacillus subtilis MTCC 441 assessed as bacterial growth inhibition by microdilution method; how it was run: as §2
[9] = tested on: Saccharomyces cerevisiae; assay: Antifungal activity against Saccharomyces cerevisiae MTCC 1344 assessed as zone of inhibition at 33.7 uM incubated for 2 days by cross streak plate method; details: MTCC 1344, 48 h, time 2 day, read-out: IZ
How it was run: (§3)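 S. cerevisiae MTCC 1344 cultures were incubated for 2 days at 37 °C and then tested by the cross streak plate method.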

[10] = tested on: Escherichia coli; assay: Antibacterial activity against Escherichia coli MTCC 443 assessed as bacterial growth inhibition by microdilution method; how it was run: as §2
[11] = tested on: Pseudomonas aeruginosa; assay: Antibacterial activity against Pseudomonas aeruginosa MTCC 424 assessed as bacterial growth inhibition by microdilution method; how it was run: as §2
[12] = tested on: Saccharomyces cerevisiae; assay: Antifungal activity against Saccharomyces cerevisiae MTCC 1344 assessed as zone of inhibition at 25.9 uM incubated for 2 days by cross streak plate method; details: MTCC 1344, 48 h, time 2 day, read-out: IZ; how it was run: as §1
[13] = tested on: Aspergillus niger; assay: Antifungal activity against Aspergillus niger MTCC 404 assessed as zone of inhibition at 25.9 uM incubated for 2 days by cross streak plate method; details: MTCC 404, 48 h, time 2 day, read-out: IZ; how it was run: as §1
[14] = tested on: Aspergillus niger; assay: Antifungal activity against Aspergillus niger MTCC 404 assessed as zone of inhibition at 17.2 uM incubated for 2 days by cross streak plate method; details: MTCC 404, 48 h, time 2 day, read-out: IZ; how it was run: as §1
[15] = tested on: Aspergillus niger; assay: Antifungal activity against Aspergillus niger MTCC 404 assessed as zone of inhibition at 34.5 uM incubated for 2 days by cross streak plate method; details: MTCC 404, 48 h, time 2 day, read-out: IZ; how it was run: as §1
[16] = tested on: Saccharomyces cerevisiae; assay: Antifungal activity against Saccharomyces cerevisiae MTCC 1344 assessed as zone of inhibition at 17.2 uM incubated for 2 days by cross streak plate method; details: MTCC 1344, 48 h, time 2 day, read-out: IZ; how it was run: as §1
[17] = tested on: Saccharomyces cerevisiae; assay: Antifungal activity against Saccharomyces cerevisiae MTCC 1344 assessed as zone of inhibition at 34.5 uM incubated for 2 days by cross streak plate method; details: MTCC 1344, 48 h, time 2 day, read-out: IZ; how it was run: as §3
[18] = tested on: Saccharomyces cerevisiae; assay: Antifungal activity against Saccharomyces cerevisiae MTCC 1344 assessed as zone of inhibition at 32.1 uM incubated for 2 days by cross streak plate method; details: MTCC 1344, 48 h, time 2 day, read-out: IZ; how it was run: as §3
[19] = tested on: Aspergillus niger; assay: Antifungal activity against Aspergillus niger MTCC 404 assessed as zone of inhibition at 32.1 uM incubated for 2 days by cross streak plate method; details: MTCC 404, 48 h, time 2 day, read-out: IZ; how it was run: as §1
[20] = tested on: Aspergillus niger; assay: Antifungal activity against Aspergillus niger MTCC 404 assessed as zone of inhibition at 16 uM incubated for 2 days by cross streak plate method; details: MTCC 404, 48 h, time 2 day, read-out: IZ; how it was run: as §1
[21] = tested on: Saccharomyces cerevisiae; assay: Antifungal activity against Saccharomyces cerevisiae MTCC 1344 assessed as zone of inhibition at 24 uM incubated for 2 days by cross streak plate method; details: MTCC 1344, 48 h, time 2 day, read-out: IZ; how it was run: as §1
[22] = tested on: Saccharomyces cerevisiae; assay: Antifungal activity against Saccharomyces cerevisiae MTCC 1344 assessed as zone of inhibition at 16 uM incubated for 2 days by cross streak plate method; details: MTCC 1344, 48 h, time 2 day, read-out: IZ; how it was run: as §1
[23] = tested on: Aspergillus niger; assay: Antifungal activity against Aspergillus niger MTCC 404 assessed as zone of inhibition at 24 uM incubated for 2 days by cross streak plate method; details: MTCC 404, 48 h, time 2 day, read-out: IZ; how it was run: as §1
[24] = tested on: Saccharomyces cerevisiae; assay: Antifungal activity against Saccharomyces cerevisiae MTCC 1344 assessed as zone of inhibition at 31.2 uM incubated for 2 days by cross streak plate method; details: MTCC 1344, 48 h, time 2 day, read-out: IZ; how it was run: as §1
[25] = tested on: Aspergillus niger; assay: Antifungal activity against Aspergillus niger MTCC 404 assessed as zone of inhibition at 15.6 uM incubated for 2 days by cross streak plate method; details: MTCC 404, 48 h, time 2 day, read-out: IZ; how it was run: as §1
[26] = tested on: Aspergillus niger; assay: Antifungal activity against Aspergillus niger MTCC 404 assessed as zone of inhibition at 23.4 uM incubated for 2 days by cross streak plate method; details: MTCC 404, 48 h, time 2 day, read-out: IZ; how it was run: as §1
[27] = tested on: Saccharomyces cerevisiae; assay: Antifungal activity against Saccharomyces cerevisiae MTCC 1344 assessed as zone of inhibition at 23.4 uM incubated for 2 days by cross streak plate method; details: MTCC 1344, 48 h, time 2 day, read-out: IZ; how it was run: as §1
[28] = tested on: Aspergillus niger; assay: Antifungal activity against Aspergillus niger MTCC 404 assessed as zone of inhibition at 31.2 uM incubated for 2 days by cross streak plate method; details: MTCC 404, 48 h, time 2 day, read-out: IZ; how it was run: as §1
[29] = tested on: Saccharomyces cerevisiae; assay: Antifungal activity against Saccharomyces cerevisiae MTCC 1344 assessed as zone of inhibition at 15.6 uM incubated for 2 days by cross streak plate method; details: MTCC 1344, 48 h, time 2 day, read-out: IZ; how it was run: as §1

## O=C(CSc1nnc(-c2ccccc2OCc2cn(-c3ccccc3)nn2)n1Cc1ccccc1)c1ccccc1
[1]
  zone of inhibition at 25.2 µM: 3 mm
[2]
  MIC: 7.9 µg/mL
[3]
  Activity: inactive
[4]
  zone of inhibition at 16.8 µM: 2 mm
[5]
  zone of inhibition at 16.8 µM: 2 mm
[6]
  zone of inhibition at 25.2 µM: 3 mm
[7]
  zone of inhibition at 33.7 µM: 3 mm
[8]
  MIC: 5 µg/mL
[9]
  zone of inhibition at 33.7 µM: 3 mm
[10]
  MIC: 10 µg/mL
[11]
  MIC: 7.5 µg/mL

## O=C(CSc1nnc(-c2ccccc2OCc2cn(-c3ccccc3)nn2)n1Cc1ccccc1)c1ccc(Cl)cc1
[1]
  zone of inhibition at 25.2 µM: 3 mm
[2]
  MIC: 9.5 µg/mL
[3]
  Activity: inactive
[4]
  zone of inhibition at 16.8 µM: 2 mm
[5]
  zone of inhibition at 16.8 µM: 1.5 mm
[6]
  zone of inhibition at 25.2 µM: 3 mm
[7]
  zone of inhibition at 33.7 µM: 3 mm
[8]
  MIC: 5 µg/mL
[9]
  zone of inhibition at 33.7 µM: 3 mm
[10]
  MIC: 9.1 µg/mL
[11]
  MIC: 8.8 µg/mL

## CC1(C)S[C@@H]2[C@H](NC(=O)[C@H](N)c3ccccc3)C(=O)N2[C@H]1C(=O)O [AMPICILLIN]
[2]
  MIC: 10 µg/mL
[8]
  MIC: 10 µg/mL
[10]
  MIC: 3.9 µg/mL
[11]
  MIC: 10 µg/mL

## O=C(Sc1nnc(-c2ccccc2OCc2cn(-c3ccc(Cl)cc3)nn2)n1Cc1ccccc1)c1ccccc1
[12]
  zone of inhibition at 25.9 µM: 7 mm
[2]
  MIC: 4.1 µg/mL
[3]
  Activity: inactive
[13]
  zone of inhibition at 25.9 µM: 6 mm
[14]
  zone of inhibition at 17.2 µM: 5.3 mm
[8]
  MIC: 6.5 µg/mL
[15]
  zone of inhibition at 34.5 µM: 7.6 mm
[10]
  MIC: 6.1 µg/mL
[16]
  zone of inhibition at 17.2 µM: 5 mm
[17]
  zone of inhibition at 34.5 µM: 7.4 mm
[11]
  MIC: 7.3 µg/mL

## O=C(CSc1nnc(-c2ccccc2OCc2cn(-c3ccccc3)nn2)n1-c1ccccc1)c1ccc(Br)cc1
[18]
  zone of inhibition at 32.1 µM: 3 mm
[19]
  zone of inhibition at 32.1 µM: 3 mm
[20]
  zone of inhibition at 16 µM: 1.5 mm
[21]
  zone of inhibition at 24 µM: 2 mm
[2]
  MIC: 7.9 µg/mL
[3]
  Activity: inactive
[22]
  zone of inhibition at 16 µM: 2 mm
[8]
  MIC: 4.1 µg/mL
[10]
  MIC: 10 µg/mL
[23]
  zone of inhibition at 24 µM: 2 mm
[11]
  MIC: 7.5 µg/mL

## O=C(CSc1nnc(-c2ccccc2OCc2cn(-c3ccccc3)nn2)n1Cc1ccccc1)c1ccc(Br)cc1
[24]
  zone of inhibition at 31.2 µM: 7 mm
[25]
  zone of inhibition at 15.6 µM: 5 mm
[26]
  zone of inhibition at 23.4 µM: 7.4 mm
[2]
  MIC: 3.9 µg/mL
[27]
  zone of inhibition at 23.4 µM: 6.5 mm
[3]
  Activity: inactive
[8]
  MIC: 4.2 µg/mL
[10]
  MIC: 4.5 µg/mL
[28]
  zone of inhibition at 31.2 µM: 7.6 mm
[29]
  zone of inhibition at 15.6 µM: 6 mm
[11]
  MIC: 8.8 µg/mL

## O=C(CSc1nnc(-c2ccccc2OCc2cn(-c3ccccc3)nn2)n1-c1ccccc1)c1ccc(Cl)cc1
[12]
  zone of inhibition at 25.9 µM: 3 mm
[2]
  MIC: 8.4 µg/mL
[3]
  Activity: inactive
[13]
  zone of inhibition at 25.9 µM: 3 mm
[14]
  zone of inhibition at 17.2 µM: 2.1 mm
[8]
  MIC: 4 µg/mL
[15]
  zone of inhibition at 34.5 µM: 3 mm
[10]
  MIC: > 45.4 µg/mL
[16]
  zone of inhibition at 17.2 µM: 2 mm
[17]
  zone of inhibition at 34.5 µM: 3 mm
[11]
  MIC: 7.9 µg/mL
